Measured values reported in ChEMBL document CHEMBL3232767, “Synthesis of the antiproliferative agent hippuristanol and its analogues from hydrocortisone via Hg(II)-catalyzed spiroketalization: structure-activity relationship” (J Med Chem, 2014).
Calls of active or inactive are those of the source. The rule behind the calls is not given here.

Species: Oryctolagus cuniculus
Assay: Inhibition of translation in rabbit reticulocyte lysates using SP6 RNA polymerase at 10 uM by FF/HCV/Ren reporter gene assay
Assay type: functional
Procedure, shortened: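 Bicistronic mRNA (cap-dependent FF, HCV IRES-driven Ren as internal standard) translated in vitro at 4 ng/μL in rabbit reticulocyte lysate; compounds at 10 μM final vs 0.5% DMSO vehicle; anisomycin as control. FF and Ren luciferase read by luminometer, normalized to vehicle set at 1; duplicates averaged, error of the mean given.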

| Structure (SMILES) | inhibition |
| --- | --- |
| C[C@H]1C[C@@]2(O[C@H]3C[C@H]4[C@@H]5CC[C@H]6C[C@@H](O)CC[C@]6(C)[C@H]5[C@@H](O)C[C@]4(C)[C@H]3[C@@]2(C)O)OC1(C)C | inactive |
| C[C@H]1C[C@@]2(O[C@H]3C[C@H]4[C@@H]5CC[C@H]6C[C@H](O)CC[C@]6(C)[C@H]5[C@@H](O)C[C@]4(C)[C@H]3[C@H]2O)OC1(C)C | inactive |
| C[C@H]1C[C@]2(O[C@H]3C[C@H]4[C@@H]5CC[C@H]6C[C@H](O)CC[C@]6(C)[C@H]5[C@@H](O)C[C@]4(C)[C@H]3[C@H]2O)OC1(C)C | inactive |
| COc1ccc(C[C@H]2NC[C@H](O)[C@H]2OC(C)=O)cc1 | Active |
| C[C@H]1C[C@]2(O[C@H]3C[C@H]4[C@@H]5CC[C@H]6C[C@H](O)CC[C@]6(C)[C@H]5[C@@H](O)C[C@]4(C)[C@H]3C2=O)OC1(C)C | inactive |
| CC[C@@]1(O)[C@H]2[C@H](C[C@H]3[C@@H]4CC[C@H]5C[C@H](O)CC[C@]5(C)[C@H]4[C@@H](O)C[C@@]32C)O[C@]12C[C@H](C)C(C)(C)O2 | inactive |
| C[C@H]1C[C@@]2(O[C@H]3C[C@H]4[C@@H]5CC[C@H]6C[C@H](N)CC[C@]6(C)[C@H]5[C@@H](O)C[C@]4(C)[C@H]3[C@@]2(C)O)OC1(C)C | inactive |
| CC[C@@]1(O)[C@H]2[C@H](C[C@H]3[C@@H]4CC[C@H]5C[C@H](O)CC[C@]5(C)[C@H]4[C@@H](O)C[C@@]32C)O[C@@]12C[C@H](C)C(C)(C)O2 | inactive |
| C[C@H]1C[C@@]2(O[C@H]3C[C@H]4[C@@H]5CC[C@H]6C[C@H](O)CC[C@]6(C)[C@H]5[C@@H](O)C[C@]4(C)[C@H]3[C@@]2(C)O)OC1(C)C | Active |
| C[C@H]1C[C@]2(O[C@H]3C[C@H]4[C@@H]5CC[C@H]6C[C@H](O)CC[C@]6(C)[C@H]5[C@@H](O)C[C@]4(C)[C@H]3[C@]2(O)CO)OC1(C)C | inactive |
| C[C@H]1C[C@]2(O[C@H]3C[C@H]4[C@@H]5CC[C@H]6C[C@H](O)CC[C@]6(C)[C@H]5[C@@H](O)C[C@]4(C)[C@H]3[C@@]2(C)O)OC1(C)C | Active |
